The record followed here is PubChem BioAssay.

The nature of assay [1]: inhibitors of TNFa-induced NFkB p65 translocation, primary screen, imaging, HUVEC, MLSMR starter and 10KST1 sets (AID 438;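 active = inhibition above 20% together with a positive visual image hit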;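 also: compound added about 3h40 before a 20 min TNFalpha stimulation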;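 as to inhibition: signal is the nuclear over cytoplasmic p65 intensity ratio per well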). The conditions noted are these: HUVEC TNFa-induced p65 nuclear translocation; cell count: measured here: nuclei count (cytotoxicity indicator), at 2.08 µM; inhibition: at 2 µM, stronger effect = higher value, 0% TNFa-plus-vehicle, 100% no-TNFa wells.
A short description of assay [2]: inhibitors of mutant huntingtin aggregation, primary screen, imaging, exon1htt(103Q)mCFP cells, high-content imaging (AID 483;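 active = visual image review flags a hit and inhibition of aggregation exceeds 20%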;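 also: compound exposure lasted 3 days before fixation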;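 as to nuclei count: percent of the per-plate median nuclei count of sample wells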). Particulars: exon1htt(103Q)mCFP cell line, aggregate imaging, at 2 µM; inhibition of aggregation: stronger effect = higher value; nuclei count: measured here: cell count, toxicity.
A short description of assay [3]: inhibitors of E-selectin induction by TNFa, primary screen, imaging, HUVEC, immunofluorescence, MLSMR starter and 10KST1 sets (AID 487;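 active = visually confirmed hit in the image check and inhibition above 20%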;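 as to inhibition: signal is fraction of cell area covered by stained E-selectin grains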;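 as to nuclei count: 100% = median nuclei count of all wells on the same plate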). The conditions noted are these: HUVEC TNFalpha-induced E-selectin immunofluorescence imaging, at 2 µM; inhibition: stronger effect = higher value; nuclei count: measured here: cell number, toxicity.
For assay [4], the target named is Voltage-gated potassium channel subunit beta-2 (Rattus norvegicus) (UniProt P62483). As to the kind of experiment: KvBeta enzyme negative modulators, primary screen, biochemical, NADPH fluorescence (AID 622;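 active = fluorescence slope higher than the sample average by over 3 SD, cut at about -0.22 in these data, passing the limit was not always enough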;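 also: slope of raw intensity against log time taken from 70 to 1610 s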). The conditions noted are these: recombinant KvBeta, 4-cyanobenzaldehyde reduction, at 10 µM, stronger effect = higher value.
Sequence of Voltage-gated potassium channel subunit beta-2 (Rattus norvegicus) (P62483 whole entry, looked up): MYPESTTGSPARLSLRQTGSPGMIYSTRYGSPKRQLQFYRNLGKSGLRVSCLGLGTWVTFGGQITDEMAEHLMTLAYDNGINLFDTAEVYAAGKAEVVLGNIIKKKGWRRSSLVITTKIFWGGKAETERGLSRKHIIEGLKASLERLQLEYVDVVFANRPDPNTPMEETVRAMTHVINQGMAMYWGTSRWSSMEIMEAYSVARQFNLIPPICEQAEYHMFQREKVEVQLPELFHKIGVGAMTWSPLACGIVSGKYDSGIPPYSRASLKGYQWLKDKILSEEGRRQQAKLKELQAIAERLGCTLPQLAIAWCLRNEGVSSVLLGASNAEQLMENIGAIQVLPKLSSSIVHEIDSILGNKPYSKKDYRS
Assay [5] has the same target. Nature of the assay: KvBeta positive modulators, primary screen, biochemical, NADPH fluorescence (AID 623).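 Also: fluorescence intensity change per second fitted from 20 to 320 s.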 Particulars: Recombinant KvBeta, NADPH fluorescence decrease slope, 10 min; at 10 µM; stronger effect = lower value.
Assay [6] has as its target Muscarinic acetylcholine receptor M4 (Homo sapiens) (UniProt P08173). As to the kind of experiment: compounds altering M4/GIRK thallium flux, either direction, primary screen, M4 allosteric agonist project, cell-based, HEK293 M4/GIRK, BTC-AM (AID 625;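 active = fluorescence slope after compound addition differing from the mean of all tested samples at 99.7% confidence, mostly higher but some lower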;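 also: thallium influx through GIRK channels coupled to M4 in HEK293 cells with BTC-AM dye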). The conditions noted are these: at 10 µM, actives lie on both sides. The method in brief:
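Material: HEK293 cells with M4 receptor and GIRK channels; Times: cells overnight at 37 °C, BTC-AM loading 1 h, reads 2 min total; Technique: kinetic BTC-AM fluorescence sampled at 1 Hz, 10 s pre-addition baseline; Read-out basis: slope over 15–24 s of trace normalized to starting intensity; Controls: carbachol positive, DMSO negative.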

A short description of assay [7]: inhibitors of Sendai virus-induced IRF3 signaling, primary screen, TLR/RLR signaling modifier project, cell-based, Sendai virus stimulus, luciferase, 10K MLSCN set (AID 602276;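 active = inhibition at or above 50% at 10 µM; inactive = inhibition below 50%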;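 also: firefly luciferase from ISG56 promoter only with Renilla not read in this screen; 0% = Sendai virus plus DMSO and 100% = medium plus DMSO without virus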). The conditions noted are these: HEK293 RL24 IRF3 luciferase reporter, at 10 µM, stronger effect = higher value.
A short description of assay [8]: inhibitors of poly I:C-induced TLR3 signaling, primary screen, cell-based, poly I:C stimulus, luciferase, 10K MLSCN set (AID 602277;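 active = inhibition of the reporter signal at or above 50%; inactive = inhibition below 50%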). The conditions noted are these: HEK293-TLR3 RL24 IRF3 luciferase reporter, at 10 µM, stronger effect = higher value.

SMILES strings stand for the structures. Calls of active or inactive are those of the source.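 The calls were made as follows, unless noted: active = NADPH fluorescence slope more negative than the mean of all samples by about 3 SD, 99.7% confidence; inactive = the rest.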

Sequence of Muscarinic acetylcholine receptor M4 (Homo sapiens) (P08173 whole entry, looked up): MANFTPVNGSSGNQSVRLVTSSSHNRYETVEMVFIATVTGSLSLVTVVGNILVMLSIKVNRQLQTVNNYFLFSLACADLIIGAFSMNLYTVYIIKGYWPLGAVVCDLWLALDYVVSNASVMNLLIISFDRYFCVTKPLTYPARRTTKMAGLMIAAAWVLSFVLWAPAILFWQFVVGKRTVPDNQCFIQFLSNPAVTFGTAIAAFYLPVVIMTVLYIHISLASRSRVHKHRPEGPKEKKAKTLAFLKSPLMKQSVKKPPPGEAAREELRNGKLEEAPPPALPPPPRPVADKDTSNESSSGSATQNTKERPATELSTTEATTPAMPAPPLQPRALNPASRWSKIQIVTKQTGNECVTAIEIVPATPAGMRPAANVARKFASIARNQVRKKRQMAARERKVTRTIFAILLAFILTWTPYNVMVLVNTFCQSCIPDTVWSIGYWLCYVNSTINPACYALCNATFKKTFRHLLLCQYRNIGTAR

As to `CCN1CCN(C(=O)c2cn(CCOC)c(=O)c3c2c2ccccc2n3C)CC1`, in assay [1], the cell count amounted to 460. For the same compound, the inhibition in assay [1] is 2.7% (inactive); in assay [3], -40.3% (inactive); in assay [7], 6.11% (inactive); in assay [8] it was 14.5% (inactive). Besides, in assay [2], the inhibition of aggregation was 2.4% (inactive). Further, the nuclei count in assay [2] was found to be 108%; in assay [3] it was 109%. For the same compound, the values for the fluorescence slope in assay [4] and in assay [6] were -0.582 (inactive) and 0.00622 (inactive), respectively. Also, the NADPH fluorescence slope in assay [5] is -6.9e-06 (inactive).
On to `CCOc1ccc(C(=O)N(Cc2ccc(N(C)C)cc2)C2CCS(=O)(=O)C2)cc1` (centres undefined), for which, in assay [1], the cell count turned out to be 249. The inhibition in assay [1] is -12.2% (inactive); in assay [3], -56.2% (inactive); in assay [7], 19.7% (inactive); in assay [8], 23.5% (inactive). The inhibition of aggregation in assay [2] was 2.5% (inactive). For the same compound, the nuclei count in assay [2] is 75%; in assay [3] it was 96.7%. The fluorescence slope in assay [4] was -0.618 (inactive); in assay [6] it was 0.00328 (inactive). The NADPH fluorescence slope in assay [5] is -3.1e-05 (inactive).
In the case of `CCCCN(CC)S(=O)(=O)c1ccc2c(c1)CCCN2C(C)=O`, the cell count in assay [1] turned out to be 490. Besides, the inhibition in assay [1] is 2.9% (inactive); in assay [3], -88.5% (inactive); in assay [7] it was 0.955% (inactive); in assay [8], 6.93% (inactive). The inhibition of aggregation in assay [2] is 17.1% (inactive). The figures for the nuclei count in assay [2] and in assay [3] were 111% and 103%, respectively. For the same compound, the values for the fluorescence slope in assay [4] and in assay [6] were -0.545 (inactive) and 0.0053 (inactive), respectively. In addition, the NADPH fluorescence slope in assay [5] was -2.8e-05 (inactive).
For the compound `CCN(CC)S(=O)(=O)c1ccc2c(c1)c(=O)c(C(=O)NCCOC)cn2C`, the cell count in assay [1] came to 203. The inhibition was 6.9% (inactive) in assay [1], -24.6% (inactive) in assay [3], 19.3% (inactive) in assay [7] and 15.8% (inactive) in assay [8]. The inhibition of aggregation in assay [2] is 2.8% (inactive). For the same compound, the nuclei count in assay [2] worked out at 100%; in assay [3], 112%. Also, the fluorescence slope in assay [4] is -0.231 (inactive); in assay [6] it was 0.00464 (inactive). Besides, in assay [5], the NADPH fluorescence slope is -3.4e-05 (inactive).
`O=C1CC(c2ccccc2)CC(O)=C1C=NCCCN1CCOCC1` (centres undefined): in assay [1], the cell count turned out to be 307. Further, the inhibition in assay [1] is 3.9% (inactive); in assay [3], 49.8% (inactive); in assay [7] it was 7.43% (inactive); in assay [8], 9.1% (inactive). The inhibition of aggregation in assay [2] is 22.3% (inactive). The nuclei count turned out to be 88.8% in assay [2] and 69.3% in assay [3]. The fluorescence slope in assay [4] is -0.466 (inactive); in assay [6], 0.00557 (inactive). For the same compound, the NADPH fluorescence slope in assay [5] is -4e-06 (inactive).
For `Cc1n[nH]c(C)c1S(=O)(=O)N1CCCCCC1`, in assay [1], the cell count turned out to be 355. Further, the inhibition in assay [1] was 1.8% (inactive); in assay [3] it was -12.3% (inactive); in assay [7], 1.38% (inactive); in assay [8], 25% (inactive). In addition, the inhibition of aggregation in assay [2] is -0.3% (inactive). The nuclei count was 99.2% in assay [2] and 110% in assay [3]. In addition, the fluorescence slope was -0.488 (inactive) in assay [4] and 0.00614 (inactive) in assay [6]. For the same compound, the NADPH fluorescence slope in assay [5] is 1.3e-05 (inactive).
Consider `Cc1ccc(Cn2c(C(=O)NCCCN3CCOCC3)cc3sccc32)cc1`, for which the cell count in assay [1] amounted to 765. Further, the inhibition in assay [1] was -5.9% (inactive); in assay [3], -218% (inactive); in assay [7] it was 14.1% (inactive); in assay [8], 31.6% (inactive). Moreover, the inhibition of aggregation in assay [2] was -85.9% (inactive). For the same compound, the nuclei count in assay [2] is 111%; in assay [3] it was 118%. Moreover, the fluorescence slope was -0.486 (inactive) in assay [4] and 0.00431 (inactive) in assay [6]. Also, the NADPH fluorescence slope in assay [5] is 1.1e-05 (inactive).
As to `COCCCNC(=O)C1CCCN(C(=O)Nc2ccc(OC)cc2)C1` (centres undefined), the cell count in assay [1] was 675. The inhibition in assay [1] is -14.8% (inactive); in assay [3], 52.7% (inactive); in assay [7], 16.2% (inactive); in assay [8], 4.9% (inactive). Also, the inhibition of aggregation in assay [2] was -11.8% (inactive). Besides, the figures for the nuclei count in assay [2] and in assay [3] were 107% and 49.2%, respectively. The values for the fluorescence slope in assay [4] and in assay [6] were -0.315 (inactive) and 0.007 (inactive), respectively. Besides, in assay [5], the NADPH fluorescence slope was -5.2e-05 (inactive).
Regarding `CCOC(=O)c1c(NC(=O)CSc2nnc(-c3cccnc3)o2)sc(C)c1C`, the cell count in assay [1] was 431. Also, the inhibition in assay [1] was -13.1% (inactive); in assay [3], -15% (inactive); in assay [7], 3.63% (inactive); in assay [8], 16.6% (inactive). Moreover, the inhibition of aggregation in assay [2] was 24.3% (inactive). Moreover, the nuclei count in assay [2] is 73.6%; in assay [3] it was 98.1%. Moreover, the values for the fluorescence slope in assay [4] and in assay [6] were -0.484 (inactive) and 0.00591 (inactive), respectively. In assay [5], the NADPH fluorescence slope is 4.4e-06 (inactive).
In the case of `Nc1nnc(-c2ccccc2)c(-c2ccccc2)n1`, the cell count in assay [1] is 676. The inhibition is -2.1% (inactive) in assay [1], -71.1% (inactive) in assay [3], 0.988% (inactive) in assay [7] and 14.6% (inactive) in assay [8]. In assay [2], the inhibition of aggregation was 26.8% (inactive). The values for the nuclei count in assay [2] and in assay [3] were 83.9% and 111%, respectively. Besides, the fluorescence slope in assay [4] was -0.522 (inactive); in assay [6], 0.00428 (inactive). In addition, the NADPH fluorescence slope in assay [5] was -3.6e-05 (inactive).
As for `CC(=O)Nc1ccc(N2CCN(Cc3ccccc3F)CC2)cc1`, the cell count in assay [1] amounted to 452. Moreover, the inhibition is 19.4% (inactive) in assay [1], 34.5% (inactive) in assay [3], 8.54% (inactive) in assay [7] and 19% (inactive) in assay [8]. Also, the inhibition of aggregation in assay [2] is 12.1% (inactive). For the same compound, the results for the nuclei count in assay [2] and in assay [3] were 102% and 120%, respectively. Further, the results for the fluorescence slope in assay [4] and in assay [6] were -0.579 (inactive) and 0.0111 (inactive), respectively. In addition, in assay [5], the NADPH fluorescence slope is -3.8e-05 (inactive).
Regarding `COc1cc(C2=NOC(C(=O)NCc3ccc(F)cc3)C2)cc(OC)c1OC` (centres undefined), in assay [1], the cell count worked out at 774. Besides, the inhibition in assay [1] was 13.6% (inactive); in assay [3], -308% (inactive); in assay [7], 36.9% (inactive); in assay [8], 85.8% (active). In addition, in assay [2], the inhibition of aggregation was -195% (inactive). For the same compound, the nuclei count in assay [2] was 2.2%; in assay [3] it was 103%. In addition, the fluorescence slope was -0.462 (inactive) in assay [4] and 0.00672 (inactive) in assay [6]. Further, the NADPH fluorescence slope in assay [5] is 4.9e-05 (inactive).
Take `Nc1nc(N)nc(-c2ccccc2)n1`: the cell count in assay [1] came to 402. Also, the inhibition was 6% (inactive) in assay [1], 22.3% (inactive) in assay [3], 13.8% (inactive) in assay [7] and 13.5% (inactive) in assay [8]. For the same compound, in assay [2], the inhibition of aggregation was 12% (inactive). Besides, the nuclei count came to 91.3% in assay [2] and 102% in assay [3]. In addition, the fluorescence slope was -0.599 (inactive) in assay [4] and 0.00335 (inactive) in assay [6]. For the same compound, in assay [5], the NADPH fluorescence slope was -3.3e-05 (inactive).
For the compound `Cc1ccc(C)c(OCC(O)CN2C(C)CCCC2C)c1` (centres undefined), the cell count in assay [1] was 379. In addition, the inhibition was 0% (inactive) in assay [1], -71.2% (inactive) in assay [3], 13.4% (inactive) in assay [7] and 26.5% (inactive) in assay [8]. Besides, the inhibition of aggregation in assay [2] was 2.7% (inactive). Also, the nuclei count in assay [2] came out at 93.8%; in assay [3], 117%. The fluorescence slope in assay [4] was -0.526 (inactive); in assay [6], 0.00528 (inactive). The NADPH fluorescence slope in assay [5] was 5e-05 (inactive).
